Reference: article PMC9488007 (Environmental Science and Ecotechnology, 2020)
≈ marks a conversion by molar mass, not a printed value. Where “and” joins values, the source holds several entries; their conditions need not be identical. Equal values may be shown once. Read-outs that look alike come from different tables or passages of the source.

Tests used:
[1] = tested on: grass carp hepatocyte cell line, L8824; experiment: cells; format: cell-based; conditions: for Cytotoxicity (proliferation reduction), L8824: high concentration (2 mg L^−1)
[2] = Desorption kinetics of bisphenols from bisphenol-attached PVC microplastics; format: physicochemical
How it was run: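 Bisphenol-loaded PVC from the adsorption step was placed in water or simulated intestinal fluid (NaCl 0.12 M, Na2CO3 0.02 M, sodium taurocholate 15.5 mM) in sealed 1 L glass bottles. Bottles were agitated rotationally at 200 rpm in an oil bath. Bisphenol was measured in filtered supernatant at intervals from 0 to 75 h. Run in triplicate.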

Desorption isotherms = format: physicochemical
[3] = water, ref Wu et al.^3; cited from earlier work
[4] = Adsorption of bisphenols onto PVC microplastics; format: physicochemical; conditions: 1.5 g PVC microplastics in 1 L, 48 h, room temperature
How it was run: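 Each bisphenol was dissolved in ethanol, then diluted in a 1 L glass bottle to initial concentrations of 0 to 1.0 mg L-1. PVC microplastics were added, and bottles were shaken at 200 rpm until adsorption equilibrium. Supernatants were filtered through a glass microfiber filter before bisphenol quantification. Run in triplicate.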

[5] = tested on: human breast adenocarcinoma cells, MCF-7; experiment: cells; format: cell-based; conditions: for Cytotoxicity (proliferation reduction), MCF-7: high concentration (2 mg L^−1)
[6] = Physicochemical properties of the five bisphenols; conditions: calculated from log Kow and pKa
[7] = Hepatocyte, 72 h, read-out: IC50 to L8824, 72 h exposure, 291 K, MTT
[8] = calculated for concentration desorbed in warm-I
[9] = calculated for concentration desorbed in water
[10] = Homo sapiens, MCF7, 72 h, read-out: IC50 to MCF-7, 72 h exposure, 311 K, MTT
[11] = read-out: IC50 to MCF-7, 72 h exposure, 311 K, MTT
[12] = read-out: IC50 to L8824, 72 h exposure, 291 K, MTT

Row | Compound | Fslow, slow fraction ([2]; cold-I, pH 7.5, 291 K) | Fvs, very slow fraction ([2]; cold-I, pH 7.5, 291 K) | krap, rapid desorption rate constant ([2]; cold-I, pH 7.5, 291 K) | kslow, slow desorption rate constant ([2]; cold-I, pH 7.5, 291 K) | kvs, very slow desorption rate constant ([2]; cold-I, pH 7.5, 291 K) | Fslow, slow fraction ([2]; warm-I, pH 6.5, 311 K) | Fvs, very slow fraction ([2]; warm-I, pH 6.5, 311 K) | krap, rapid desorption rate constant ([2]; warm-I, pH 6.5, 311 K) | kslow, slow desorption rate constant ([2]; warm-I, pH 6.5, 311 K) | kvs, very slow desorption rate constant ([2]; warm-I, pH 6.5, 311 K) | Fslow, slow fraction ([2]; water, pH 7.0, 291 K) | Fvs, very slow fraction ([2]; water, pH 7.0, 291 K) | krap, rapid desorption rate constant ([2]; water, pH 7.0, 291 K) | kslow, slow desorption rate constant ([2]; water, pH 7.0, 291 K) | kvs, very slow desorption rate constant ([2]; water, pH 7.0, 291 K) | kFd, Freundlich constant for desorption (Desorption isotherms; warm-I (Table 2)) | n, surface heterogeneity constant (desorption) (Desorption isotherms; warm-I (Table 2)) | kFd, Freundlich constant for desorption (Desorption isotherms; water (Table 2)) | kFa, Freundlich constant for adsorption [3] | n, surface heterogeneity constant (adsorption) [3] | further results
1 | Oc1ccc(C(c2ccc(O)cc2)(C(F)(F)F)C(F)(F)F)cc1 [BPAF, bisphenol AF] | 0.409±0.002 | 0.003±0.001 | 1.007±0.318 10^-2 h^-1 | 9.957±0.755 10^-4 h^-1 | <0.01 10^-5 h^-1 | 0.315±0.007 | <0.001 | 2.609±0.521 10^-2 h^-1 | 13.80±2.684 10^-4 h^-1 | <0.01 10^-5 h^-1 | 0.272±0.010 | 0.068±0.002 | 0.794±0.230 10^-2 h^-1 | 5.983±0.498 10^-4 h^-1 | 6.314±0.606 10^-5 h^-1 | 0.465 mg^−1/n·L^−1/n·g^−1 | 1.154 | 1.933 mg^−1/n·L^−1/n·g^−1 | 1.458 mg^−1/n·L^−1/n·g^−1 | 1.14 | IC50 [1, 7]: 1.15 ± 0.18 µg/mL; Cytotoxicity (proliferation reduction), L8824 [1, 8]: 46.31%; Cytotoxicity (proliferation reduction), L8824 [1, 9]: 32.70%; HI, hysteresis index (Desorption isotherms; warm-I): <0; HI, hysteresis index (Desorption isotherms; water): 0.326; n, surface heterogeneity constant (desorption) (Desorption isotherms; water (Table 2)): 1.155; amount of bisphenol adsorbed on the PVC [4]: 0.24 mg/g; IC50 [5, 10]: 2.65 ± 1.34 µg/mL; Cytotoxicity (proliferation reduction), MCF-7 [5, 8]: 36.87%; Cytotoxicity (proliferation reduction), MCF-7 [5, 9]: 24.19%; IC50 [5, 11]: 7.87 ± 3.98 µM
2 | O=S(=O)(c1ccc(O)cc1)c1ccc(O)cc1 [BPS, bisphenol S] | 0.383±0.001 | 0.085±0.002 | 0.587±0.228 10^-2 h^-1 | 7.612±0.336 10^-4 h^-1 | 12.03±0.685 10^-5 h^-1 | 0.325±0.005 | <0.001 | 1.497±0.391 10^-2 h^-1 | 10.00±1.191 10^-4 h^-1 | 11.338±0.322 10^-5 h^-1 | 0.410±0.007 | 0.028±0.002 | 0.580±0.174 10^-2 h^-1 | 6.789±0.198 10^-4 h^-1 | <0.01 10^-5 h^-1 | 0.341 mg^−1/n·L^−1/n·g^−1 | 1.207 | 0.602 mg^−1/n·L^−1/n·g^−1 | 0.503 mg^−1/n·L^−1/n·g^−1 | 1.15 | IC50 to L8824 ([1]; 72 h exposure, 291 K, MTT): 8.98 ± 1.51 µg/mL (≈ 35.9 µM); IC50 [1, 12]: 35.9 ± 6.01 µM; amount of bisphenol adsorbed on the PVC [4]: 0.15 mg/g; IC50 to MCF-7 ([5]; 72 h exposure, 311 K, MTT): 14.50 ± 1.95 µg/mL (≈ 57.9 µM); IC50 [5, 11]: 57.9 ± 7.76 µM
3 | CC(C)(c1ccc(O)cc1)c1ccc(O)cc1 [BPA, bisphenol A] | 0.395±0.003 | 0.043±0.005 | 0.809±0.302 10^-2 h^-1 | 10.90±0.407 10^-4 h^-1 | 9.442±0.716 10^-5 h^-1 | 0.303±0.046 | 0.019±0.003 | 2.163±0.456 10^-2 h^-1 | 11.40±0.898 10^-4 h^-1 | 9.069±0.647 10^-5 h^-1 | 0.284±0.004 | 0.076±0.004 | 0.746±0.206 10^-2 h^-1 | 5.979±0.555 10^-4 h^-1 | 6.997±0.788 10^-5 h^-1 | 0.398 mg^−1/n·L^−1/n·g^−1 | 1.218 | 1.033 mg^−1/n·L^−1/n·g^−1 | 0.801 mg^−1/n·L^−1/n·g^−1 | 1.21 | IC50 ([1]; Hepatocyte, 72 h, read-out: IC50 to L8824): 16.2 µM and 3.7 µg/mL; Cytotoxicity (proliferation reduction), L8824 [1, 8]: 29.75%; Cytotoxicity (proliferation reduction), L8824 [1, 9]: 20.08%; HI, hysteresis index (Desorption isotherms; warm-I): <0; HI, hysteresis index (Desorption isotherms; water): 0.289; n, surface heterogeneity constant (desorption) (Desorption isotherms; water (Table 2)): 1.512; log Dow [6]: 3.32; amount of bisphenol adsorbed on the PVC [4]: 0.19 mg/g; IC50 ([5]; Homo sapiens, MCF7, 72 h, read-out: IC50 to MCF-7): 36.9 µM and 8.42 µg/mL; Cytotoxicity (proliferation reduction), MCF-7 [5, 8]: 21.75%; Cytotoxicity (proliferation reduction), MCF-7 [5, 9]: 12.36%
4 | CCC(C)(c1ccc(O)cc1)c1ccc(O)cc1 [BPB, bisphenol B] | 0.456±0.005 | 0.059±0.001 | 0.864±0.209 10^-2 h^-1 | 10.80±0.737 10^-4 h^-1 | 7.718±0.488 10^-5 h^-1 | 0.308±0.003 | 0.010±0.001 | 2.479±0.452 10^-2 h^-1 | 18.90±2.818 10^-4 h^-1 | <0.01 10^-5 h^-1 | 0.293±0.006 | 0.046±0.002 | 0.777±0.285 10^-2 h^-1 | 6.751±0.274 10^-4 h^-1 | 6.992±0.534 10^-5 h^-1 | 0.428 mg^−1/n·L^−1/n·g^−1 | 1.179 | 1.542 mg^−1/n·L^−1/n·g^−1 | 1.182 mg^−1/n·L^−1/n·g^−1 | 1.16 | IC50 [1, 7]: 2.34 ± 0.23 µg/mL; Cytotoxicity (proliferation reduction), L8824 [1, 8]: 36.95%; Cytotoxicity (proliferation reduction), L8824 [1, 9]: 26.25%; IC50 [1, 12]: 9.67 ± 0.92 µM; HI, hysteresis index (Desorption isotherms; warm-I): <0; HI, hysteresis index (Desorption isotherms; water): 0.304; n, surface heterogeneity constant (desorption) (Desorption isotherms; water (Table 2)): 1.237; amount of bisphenol adsorbed on the PVC [4]: 0.23 mg/g; IC50 [5, 10]: 21.6 µM and 5.25 µg/mL; Cytotoxicity (proliferation reduction), MCF-7 [5, 8]: 29.53%; Cytotoxicity (proliferation reduction), MCF-7 [5, 9]: 18.79%
